Results published in ChEMBL document CHEMBL4393700, “Novel resveratrol-based flavonol derivatives: Synthesis and anti-inflammatory activity in vitro and in vivo” (Eur J Med Chem, 2019).
Blank lines part the entries; values can stand above or below the molecule they belong to. The source made the active and inactive calls. The rule behind the calls is not given here.

Tests used:
RAW264.7 [1] = test: Antiinflammatory activity in mouse RAW264.7 cells assessed as inhibition of LPS-induced NO production at 10 uM pretreated for 1 hr followed by LPS stimulation and measured after 24 hrs by Griess reagent based assay; assay type: functional, cell-based
Method in brief: (§1)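 RAW264.7 in DMEM/10% FBS with penicillin-streptomycin, 37 °C, 5% CO2; seeded 6×10^4 cells/well, grown 24 h, pretreated 1 h with test agent (10 µM screen; 10, 5, 2.5, 1.25, 0.625 µM for concentration series), then LPS 0.5 µg/mL for 24 h. Supernatant nitrite measured with Griess reagent.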

RAW264.7 [2] = test: Antiinflammatory activity in mouse RAW264.7 cells assessed as reduction in LPS-induced NO production pretreated for 1 hr followed by LPS stimulation and measured after 24 hrs by Griess reagent based assay; assay type: functional, cell-based; method in brief: as §1
RAW264.7 [3] = test: Antiinflammatory activity in mouse RAW264.7 cells assessed as reduction in LPS-induced IL-6 production pretreated for 1 hr followed by LPS stimulation and measured after 24 hrs by ELISA; assay type: functional, cell-based
Method in brief: (§2)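 RAW264.7 seeded 6×10^4 cells/well, cultured 24 h; 1 h pretreatment at 10, 5, 2.5, 1.25 or 0.625 µM, then LPS 0.5 µg/mL for 24 h. IL-6 and TNF-α in conditioned medium quantified by ELISA.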

RAW264.7 [4] = test: Antiinflammatory activity in mouse RAW264.7 cells assessed as reduction in LPS-induced TNF alpha production pretreated for 1 hr followed by LPS stimulation and measured after 24 hrs by ELISA; assay type: functional, cell-based; method in brief: as §2
RAW264.7 [5] = test: Cytotoxicity against LPS-stimulated mouse RAW264.7 cells at 20 uM pretreated for 1 hr followed by LPS stimulation and measured after 24 hrs by MTT assay; conditions: raw264.7, 24 h

IC50 (RAW264.7 [2]): 4.83 µM
IC50 (RAW264.7 [3]): 5.06 µM
IC50 (RAW264.7 [4]): 7.34 µM
Structure (SMILES): COc1ccc(/C=C/c2cc(OC)cc(OC)c2-c2oc3ccc(Cl)cc3c(=O)c2O)cc1
inhibition (RAW264.7 [1]): Active
Activity (RAW264.7 [2]): Dose-dependent effect
Activity (RAW264.7 [3]): Dose-dependent effect
Activity (RAW264.7 [4]): Dose-dependent effect

Structure (SMILES): Oc1ccc(/C=C/c2cc(O)cc(O)c2)cc1
inhibition (RAW264.7 [1]): Active

Structure (SMILES): COc1cc(/C=C/c2ccc(OCc3ccccc3)cc2)c(-c2cc(=O)c3cc(OC)ccc3o2)c(OC)c1
Activity (RAW264.7 [5]): Non-Toxic

Structure (SMILES): COc1ccc(/C=C/c2cc(OC)cc(OC)c2-c2cc(=O)c3cc(OC)c(OC)cc3o2)cc1
Activity (RAW264.7 [5]): Non-Toxic

Structure (SMILES): CCOc1ccc(/C=C/c2cc(OC)cc(OC)c2-c2cc(=O)c3cc(OC)ccc3o2)cc1
Activity (RAW264.7 [5]): Non-Toxic

IC50 (RAW264.7 [2]): 1.78 µM
IC50 (RAW264.7 [3]): 2.37 µM
IC50 (RAW264.7 [4]): 5 µM
Structure (SMILES): COc1ccc(/C=C/c2cc(OC)cc(OC)c2-c2oc3ccc(OC)cc3c(=O)c2O)cc1
inhibition (RAW264.7 [1]): Active
Activity (RAW264.7 [2]): Dose-dependent effect
Activity (RAW264.7 [3]): Dose-dependent effect
Activity (RAW264.7 [4]): Dose-dependent effect

Structure (SMILES): COc1ccc(/C=C/c2cc(OC)cc(OC)c2-c2cc(=O)c3cc(F)ccc3o2)cc1
inhibition (RAW264.7 [1]): Active
